Test system: U2OS
Experiment: Multiplex assay against U2OS
Format: toxicity, cell-based
Conditions: human
In short: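 At seeding, live cells were stained with Hoechst33342, BioTracker Green Microtubule Cytoskeleton Dye, MitoTracker Red and Annexin V Alexa Fluor 680. After compound addition they were imaged on a CQ1 microscope at 37°C and 5% CO2, and CellPathfinder machine-learning gating sorted them into Hoechst high-intensity objects or normal cells, with normal cells further split into healthy, pyknosed or fragmented nuclei and pyknosed cells into mitotic or apoptotic. Tubulin, mitochondrial-mass and membrane-permeability phenotypes are given as per cents of cells with healthy nuclei.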

[1] = 12 h, 1 µM, compound concentration 1 uM, replicate 1
[2] = 12 h, 1 µM, compound concentration 1 uM, replicate 2
[3] = 12 h, 10 µM, compound concentration 10 uM, replicate 1
[4] = 12 h, 10 µM, compound concentration 10 uM, replicate 2
[5] = 24 h, 1 µM, compound concentration 1 uM, replicate 1
[6] = 24 h, 1 µM, compound concentration 1 uM, replicate 2
[7] = 24 h, 10 µM, compound concentration 10 uM, replicate 1
[8] = 24 h, 10 µM, compound concentration 10 uM, replicate 2
[9] = 48 h, 1 µM, compound concentration 1 uM, replicate 1
[10] = 48 h, 1 µM, compound concentration 1 uM, replicate 2
[11] = 48 h, 10 µM, compound concentration 10 uM, replicate 1
[12] = 48 h, 10 µM, compound concentration 10 uM, replicate 2

Compound: CC(=O)Nc1cccc2c1c(Sc1ccc(Cl)cc1)c(C)n2CC(=O)O [AZD1981]
- Population Apoptotic (%) [1]: 68%
- Population Fragmented Nuclei (%) [1]: 24%
- Population Healthy Nuclei (%) [1]: 68%
- Population Hoechst High Intensity Objects (%) [1]: 3%
- Population Membrane Permeable-Phenotype (%) [1]: 3%
- Population Mitochondria Different-Phenotype (%) [1]: 0%
- Population Mitotic Cells (%) [1]: 31%
- Population Normal (%) [1]: 96%
- Population Pyknosed Nuclei (%) [1]: 6%
- Population Tubulin-Different-Phenotype (%) [1]: 2%
- Total Cell Count [1]: 253
- Population Apoptotic (%) [2]: 83%
- Population Fragmented Nuclei (%) [2]: 16%
- Population Healthy Nuclei (%) [2]: 76%
- Population Hoechst High Intensity Objects (%) [2]: 1%
- Population Membrane Permeable-Phenotype (%) [2]: 6%
- Population Mitochondria Different-Phenotype (%) [2]: 1%
- Population Mitotic Cells (%) [2]: 16%
- Population Normal (%) [2]: 98%
- Population Pyknosed Nuclei (%) [2]: 7%
- Population Tubulin-Different-Phenotype (%) [2]: 3%
- Total Cell Count [2]: 82
- Population Apoptotic (%) [3]: 83%
- Population Fragmented Nuclei (%) [3]: 25%
- Population Healthy Nuclei (%) [3]: 66%
- Population Hoechst High Intensity Objects (%) [3]: 2%
- Population Membrane Permeable-Phenotype (%) [3]: 8%
- Population Mitochondria Different-Phenotype (%) [3]: 0%
- Population Mitotic Cells (%) [3]: 16%
- Population Normal (%) [3]: 97%
- Population Pyknosed Nuclei (%) [3]: 7%
- Population Tubulin-Different-Phenotype (%) [3]: 1%
- Total Cell Count [3]: 231
- Population Apoptotic (%) [4]: 80%
- Population Fragmented Nuclei (%) [4]: 19%
- Population Healthy Nuclei (%) [4]: 76%
- Population Hoechst High Intensity Objects (%) [4]: 3%
- Population Membrane Permeable-Phenotype (%) [4]: 10%
- Population Mitochondria Different-Phenotype (%) [4]: 3%
- Population Mitotic Cells (%) [4]: 20%
- Population Normal (%) [4]: 96%
- Population Pyknosed Nuclei (%) [4]: 4%
- Population Tubulin-Different-Phenotype (%) [4]: 5%
- Total Cell Count [4]: 122
- Population Apoptotic (%) [5]: 91%
- Population Fragmented Nuclei (%) [5]: 25%
- Population Healthy Nuclei (%) [5]: 66%
- Population Hoechst High Intensity Objects (%) [5]: 2%
- Population Membrane Permeable-Phenotype (%) [5]: 5%
- Population Mitochondria Different-Phenotype (%) [5]: 1%
- Population Mitotic Cells (%) [5]: 8%
- Population Normal (%) [5]: 97%
- Population Pyknosed Nuclei (%) [5]: 8%
- Population Tubulin-Different-Phenotype (%) [5]: 3%
- Total Cell Count [5]: 289
- Population Apoptotic (%) [6]: 50%
- Population Fragmented Nuclei (%) [6]: 16%
- Population Healthy Nuclei (%) [6]: 82%
- Population Hoechst High Intensity Objects (%) [6]: 0%
- Population Membrane Permeable-Phenotype (%) [6]: 4%
- Population Mitochondria Different-Phenotype (%) [6]: 3%
- Population Mitotic Cells (%) [6]: 50%
- Population Normal (%) [6]: 100%
- Population Pyknosed Nuclei (%) [6]: 1%
- Population Tubulin-Different-Phenotype (%) [6]: 0%
- Total Cell Count [6]: 106
- Population Apoptotic (%) [7]: 88%
- Population Fragmented Nuclei (%) [7]: 23%
- Population Healthy Nuclei (%) [7]: 66%
- Population Hoechst High Intensity Objects (%) [7]: 0%
- Population Membrane Permeable-Phenotype (%) [7]: 6%
- Population Mitochondria Different-Phenotype (%) [7]: 2%
- Population Mitotic Cells (%) [7]: 11%
- Population Normal (%) [7]: 99%
- Population Pyknosed Nuclei (%) [7]: 9%
- Population Tubulin-Different-Phenotype (%) [7]: 2%
- Total Cell Count [7]: 266
- Population Apoptotic (%) [8]: 100%
- Population Fragmented Nuclei (%) [8]: 14%
- Population Healthy Nuclei (%) [8]: 77%
- Population Membrane Permeable-Phenotype (%) [8]: 3%
- Population Mitochondria Different-Phenotype (%) [8]: 4%
- Population Mitotic Cells (%) [8]: 0%
- Population Pyknosed Nuclei (%) [8]: 8%
- Population Tubulin-Different-Phenotype (%) [8]: 0%
- Total Cell Count [8]: 125
- Population Apoptotic (%) [9]: 91%
- Population Fragmented Nuclei (%) [9]: 16%
- Population Healthy Nuclei (%) [9]: 74%
- Population Hoechst High Intensity Objects (%) [9]: 1%
- Population Membrane Permeable-Phenotype (%) [9]: 6%
- Population Mitochondria Different-Phenotype (%) [9]: 2%
- Population Mitotic Cells (%) [9]: 8%
- Population Normal (%) [9]: 98%
- Population Pyknosed Nuclei (%) [9]: 9%
- Population Tubulin-Different-Phenotype (%) [9]: 4%
- Total Cell Count [9]: 375
- Population Apoptotic (%) [10]: 81%
- Population Fragmented Nuclei (%) [10]: 9%
- Population Healthy Nuclei (%) [10]: 82%
- Population Hoechst High Intensity Objects (%) [10]: 3%
- Population Mitochondria Different-Phenotype (%) [10]: 0%
- Population Mitotic Cells (%) [10]: 18%
- Population Normal (%) [10]: 96%
- Population Pyknosed Nuclei (%) [10]: 7%
- Population Tubulin-Different-Phenotype (%) [10]: 1%
- Total Cell Count [10]: 144
- Population Apoptotic (%) [11]: 100%
- Population Fragmented Nuclei (%) [11]: 18%
- Population Healthy Nuclei (%) [11]: 75%
- Population Hoechst High Intensity Objects (%) [11]: 2%
- Population Membrane Permeable-Phenotype (%) [11]: 7%
- Population Mitochondria Different-Phenotype (%) [11]: 2%
- Population Mitotic Cells (%) [11]: 0%
- Population Normal (%) [11]: 97%
- Population Pyknosed Nuclei (%) [11]: 5%
- Population Tubulin-Different-Phenotype (%) [11]: 4%
- Total Cell Count [11]: 366
- Population Apoptotic (%) [12]: 85%
- Population Fragmented Nuclei (%) [12]: 14%
- Population Healthy Nuclei (%) [12]: 73%
- Population Hoechst High Intensity Objects (%) [12]: 1%
- Population Mitochondria Different-Phenotype (%) [12]: 4%
- Population Mitotic Cells (%) [12]: 15%
- Population Normal (%) [12]: 98%
- Population Pyknosed Nuclei (%) [12]: 11%
- Total Cell Count [12]: 171

— ChEMBL document CHEMBL5058577, “EUbOPEN Chemogenomics Library 2 (Multiplex)” (2022)
